5HT1a antag = antagonists of human 5-HT1a serotonin receptor; actives 0.68% (n = 62,000); CHO 5-HT1a Ga15 NFAT-bla reporter, antagonist mode; AID 612; inhibition, % at 10 µM;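 active means inhibition above the mean of all tested compounds plus 3 SD, cut at about 43% in these data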;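 further: receptor stimulated by 5-CT agonist at 100 nM near EC80; beta-lactamase reporter measured by ratiometric fluorescence of a cleavable substrate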
Target sequence (P08908 whole entry, looked up): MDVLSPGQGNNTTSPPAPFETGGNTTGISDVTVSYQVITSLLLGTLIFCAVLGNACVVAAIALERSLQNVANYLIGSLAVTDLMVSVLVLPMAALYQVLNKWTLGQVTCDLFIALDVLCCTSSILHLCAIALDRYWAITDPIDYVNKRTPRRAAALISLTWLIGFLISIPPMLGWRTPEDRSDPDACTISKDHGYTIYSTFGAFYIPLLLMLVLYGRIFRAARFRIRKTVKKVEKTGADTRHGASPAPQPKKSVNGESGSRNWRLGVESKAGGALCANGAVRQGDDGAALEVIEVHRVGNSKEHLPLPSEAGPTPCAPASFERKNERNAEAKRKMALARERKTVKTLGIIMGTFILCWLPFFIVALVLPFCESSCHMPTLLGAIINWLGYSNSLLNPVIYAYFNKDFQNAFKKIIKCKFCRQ
5HT1E ag = 5-HT1E (human) receptor agonism. P28566. activation, % at 6 µM. CHO 5-HT1E Ga15 NFAT-bla reporter, FRET; 0% DMSO wells, 100% control agonist wells. actives 0.69% (n = 65,000);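 active means activation above a set limit, the screen-wide mean activation plus 3 SD, cut at about 8.5% in these data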;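 further: 100% = positive control agonist at 1 µM giving full maximal response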
HEK293 NFkB inh = lowers PMA/ionomycin-induced NF-kB signal in HEK293 cells; HEK-293 NF-kB luciferase reporter, luminescence; inhibition, % at 3 µM; actives 0.21% (n = 62,000); AID 465;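 active means inhibition above the mean of all tested compounds plus 3 SD, cut at about 40% in these data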;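 further: 0% = stimulated DMSO wells and 100% = 10 µM reference inhibitor 5653914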
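Timing: 1 h pretreatment, 16 h stimulation, 37 °C; system: HEK-293 cells with stable firefly luciferase reporter driven by four HIV NF-kB elements; doses: 3 µM once, 0.30% DMSO; measured by: luciferase luminescence; control set: DMSO and 10 µM reference inhibitor; repeats: single test; reagent: PMA plus ionomycin mix as NF-kB-activating stimulus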
HTR1A agonist = 5-HT1a (human) receptor agonism. P08908. CHO 5-HT1a Ga15 NFAT-bla reporter, FRET ratio; 0% basal, 100% maximal reference agonist. activation, % at 10 µM. actives 0.56% (n = 65,000). AID 567;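 active means activation above the screen-wide mean activation plus 3 SD, cut at about 19% in these data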;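 further: 0% = DMSO wells and 100% = 5-CT at EC100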
Jurkat viability = reduces viability or proliferation of Jurkat cells. Jurkat E6.1 viability, ATP luminescence, 48 h. inhibition, % at 4 µM. actives 1.2% (n = 56,000). AID 463;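 active means inhibition above the mean inhibition of all tested compounds plus 3 SD, cut at about 28% in these data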
5HT1E antag = blocks the human 5-HT1E serotonin receptor; P28566; CHO 5-HT1E Ga15 NFAT-bla reporter, FRET, antagonist; inhibition, % at 6 µM; actives 0.99% (n = 65,000);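 active means inhibition above a set limit, the mean inhibition across every tested compound plus 3 SD, cut at about 29% in these data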;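 further: signal is the 460 over 535 nm emission ratio of beta-lactamase substrate; 0% = agonist plus DMSO wells and 100% = wells without agonist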
Active calls of the source: *; nt = not tested or not shown. The list is not random: actives were taken first. Their share in the collection is about 3.3%.

SMILES	5HT1a antag	5HT1E ag	HEK293 NFkB inh	HTR1A agonist	Jurkat viability	5HT1E antag
O=C(CCN1CCN(c2ccccc2F)CC1)c1ccc(Br)cc1	6.8	34.4*	20.6	1.4	-4.8	2.9
CCCCOc1ccc(N2C(=O)CC(N(O)c3ccccc3)C2=O)cc1 (configuration not stated)	9.4	1.4	6.5	0.1	9.0	34.4*
C=CCc1ccccc1OCC(O)CN1CCN(c2ccc(C)cc2)CC1 (configuration not stated)	73.1*	0.4	8.5	-1.3	-4.0	5.8
CCN(CC)C(=O)C1CCCc2c1[nH]c1ccc(Cl)cc21 (configuration not stated)	1.0	0.2	23.5	-1.5	39.9*	-0.8
CCCN(CCC)S(=O)(=O)c1ccc(C(=O)Nc2nnc(-c3cccc(OC)c3)o2)cc1	9.6	0.0	45.2*	-0.9	10.0	-7.8
O=C(CCN1CCCC1Cc1ccccc1)c1ccc2c(c1)OCCO2 (configuration not stated)	nt	8.9*	nt	-0.8	nt	16.1
O=c1c2ccccc2nc2n1CCCCN2	11.5	-1.9	-0.1	1.8	-4.2	-0.3
Cc1oc(-c2ccc(Cl)cc2)nc1CN1CCCC(C(=O)N2CCN(C(=O)c3ccco3)CC2)C1 (configuration not stated)	-1.7	-0.2	37.6	1.3	61.9*	-7.6
COc1ccc(N=c2oc3c(OC)cccc3cc2C(=O)NCc2ccco2)c(OC)c1	-0.4	-0.2	-3.9	0.2	7.4	-3.0
COc1ccc(-c2nc3cc(NC(=O)Cc4ccc(OC)c(OC)c4)ccc3o2)cc1	9.5	0.5	7.7	5.8	72.7*	7.3
COc1cc(OC)cc(-c2cc3nc(C)c(CCC(=O)O)c(C)n3n2)c1	1.2	-0.8	63.3*	-2.0	2.4	5.6
CCCc1n[nH]c2c1C(=O)C(C(=O)OC)C(C)(C)C2 (configuration not stated)	-8.1	-0.4	10.3	2.1	-0.5	-4.3
O=C(CN1CCC(c2nc3ccccc3s2)CC1)NCc1cccs1	-11.5	-0.6	10.0	0.0	27.8*	-4.1
Cn1nc(CC(=O)Nc2ccc3c(c2)OCCO3)c2ccccc2c1=O	13.6	-0.9	32.3	-1.3	94.7*	2.5
COc1ccc(-c2csc(N(CCCN(C)C)C(=O)c3cccs3)n2)cc1	4.9	0.4	0.8	-2.6	1.4	-4.2
Cc1sc2nc(NCCO)[nH]c(=O)c2c1C	1.9	0.9	1.0	-0.8	-1.2	5.9
O=C(c1c(Cl)nc2sccn12)N1CCN(c2cccc(Cl)c2)CC1	23.8	-1.3	39.4	-3.3	nt	41.9*
CCCCN(CC)S(=O)(=O)c1ccc(C(=O)Nc2nnc(-c3ccccc3Cl)o2)cc1	15.2	0.7	19.7	-1.2	2.1	12.8
Cc1cc(C)n2nc(SCC(=O)c3ccccc3)nc2n1	5.4	2.1	-2.5	-0.9	6.3	4.1
COc1cc2c(cc1OC)CN(Cc1cccs1)CC2	3.6	13.2*	1.1	-2.0	-2.8	-0.2
CCOc1ccc(C2c3c(oc4ccccc4c3=O)C(=O)N2c2ccc(C)cn2)cc1OC (configuration not stated)	8.1	0.2	2.2	1.2	-5.4	9.9
CCCCN(C)S(=O)(=O)c1ccc(C(=O)Nc2nnc(-c3cccs3)o2)cc1	7.0	-0.3	14.0	1.4	28.3*	-10.3
Cc1ccc(C(=O)CSc2nnc(COc3cccc4cccnc34)o2)cc1	-2.8	0.1	17.5	-1.6	1.6	9.7
COCC(C)n1c(C)cc(C(=O)COC(=O)c2c(NC(C)=O)sc(C)c2C)c1C (configuration not stated)	6.2	-0.3	25.4	-1.9	3.5	1.6
CC1=C(C(=O)OCC(C)C)C(c2cccc(F)c2)N2C(=O)C(C)SC2=N1 (configuration not stated)	5.2	14.4*	0.6	0.1	-1.8	12.0
O=C(CN(Cc1ccccc1F)S(=O)(=O)c1ccc(Cl)cc1)NCCCO	8.1	-0.1	-10.6	0.7	-0.9	19.3
CCOC(=O)c1c(-c2ccc(C)o2)csc1N	10.5	-0.3	3.3	-5.2	-1.2	-11.8
CCOc1ccccc1NC(=O)CSc1nnc(-c2ccccc2Cl)n1Cc1ccco1	14.7	0.8	10.8	3.1	-0.1	4.2
CC(=O)Nc1ccc(SCC(=O)c2cc(C)n(Cc3cccs3)c2C)cc1	1.9	-0.7	12.8	-2.3	5.3	11.0
CCOC(=O)C(C)Oc1cccc2c(=O)n(CC(=O)NCc3ccco3)ccc12 (configuration not stated)	14.0	-0.3	25.9	-4.4	96.4*	38.3*
